Holding throughout (assay type): functional
In test [1] the test system is Mycobacterium tuberculosis. Nature of the test: Antimycobacterial activity against Mycobacterium tuberculosis H37Rv by twofold agar dilution method. In outline:
(§1)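 Strains grown in Middlebrook 7H11 with OADC. Suspensions at McFarland 1 turbidity were diluted 1:10, 1:100 and 1:10,000 in Middlebrook 7H9. These were inoculated onto duplicate Middlebrook 7H11 plates containing serial concentrations of compound.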

For test [2], the system named is Mycobacterium tuberculosis. Kind of test: Antimycobacterial activity against Mycobacterium tuberculosis H37Ra by twofold agar dilution method. The essentials:
as §1

Test [3] concerns Mycolicibacterium smegmatis. Kind of test: Antimycobacterial activity against Mycobacterium smegmatis MC2 155 after 72 hrs by broth microdilution method. The following applies: str. MC2 155, 72 h. In outline:
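Strains were pre-grown in Middlebrook 7H11 with OADC. The microdilution assay ran in sealed 96-well plates at 37 °C and was read after 72 h for M. smegmatis mc²155 and after 7 days for M. bovis BCG.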

In test [4] the test system is Candida albicans. Kind of test: Antifungal activity against Candida albicans after 48 hrs by NCCLS method. The essentials:
(§2)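 NCCLS yeast broth dilution; inocula from 48 h, 35 °C Sabouraud agar cultures diluted to 10⁶ CFU/mL; compounds from 10 mg/mL DMSO stock serially diluted in RPMI-1640, added to equal volume of fungal suspension in round-bottom microplates; incubated 35 °C for 48–72 h; MIC in duplicate.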

The subject of test [5] is Candida tropicalis. Kind of test: Antifungal activity against Candida tropicalis after 48 hrs by NCCLS method. In outline:
as §2

Test [6] concerns Enterococcus faecalis. Kind of test: Antibacterial activity against Enterococcus faecalis after 18 to 24 hrs by broth microdilution method. The essentials: (§3)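 Broth microdilution per CLSI; compounds dissolved in DMSO at 10 mg/mL stock, serially diluted in Mueller Hinton Broth, mixed with equal volume of bacterial inoculum (final […]); incubated 37 °C for 18–24 h; MIC taken as lowest concentration preventing visible growth; duplicate determinations.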

Test [7] has as its system Staphylococcus aureus. Nature of the test: Antibacterial activity against Staphylococcus aureus after 18 to 24 hrs by broth microdilution method. In outline:
as §3

Test [8] relates to Staphylococcus epidermidis. Nature of the test: Antibacterial activity against Staphylococcus epidermidis after 18 to 24 hrs by broth microdilution method. The essentials:
as §3

Test [9] has as its system Acinetobacter baumannii. Kind of test: Antibacterial activity against Acinetobacter baumannii after 18 to 24 hrs by broth microdilution method. The essentials: as §3
Test [10] relates to Enterobacter cloacae. Nature of the test: Antibacterial activity against Enterobacter cloacae after 18 to 24 hrs by broth microdilution method. The essentials: as §3
Test [11] deals with Escherichia coli. Nature of the test: Antibacterial activity against Escherichia coli after 18 to 24 hrs by broth microdilution method. In outline: as §3
Test [12] concerns Klebsiella pneumoniae. Nature of the test: Antibacterial activity against Klebsiella pneumoniae after 18 to 24 hrs by broth microdilution method. The essentials: as §3
Test [13] concerns Pseudomonas aeruginosa. Nature of the test: Antibacterial activity against Pseudomonas aeruginosa after 18 to 24 hrs by broth microdilution method. The essentials:
as §3

Test [14] has as its system Stenotrophomonas maltophilia. Kind of test: Antibacterial activity against Stenotrophomonas maltophilia after 18 to 24 hrs by broth microdilution method. In outline: as §3

In brackets after ≈: the same amount, converted by molar mass.

As to `CCOC(=O)c1cn(C)c2c(ccc3c2nnn3Cc2ccccc2)c1=O`, the MIC is 64 µg/mL (≈ 177 µM) in test [1]; > 128 µg/mL in test [2]; > 128 µg/mL in test [3]; > 64 µg/mL in test [4]; > 64 µg/mL in test [5]; > 64 µg/mL in test [6]. For the same compound, the minimal inhibitory concentration (MIC) in test [7], in [8], in test [9], in test [10], in test [11] and in test [12] was > 64 µg/mL each time. Besides, the MIC in test [13] and in [14] was > 64 µg/mL in each case.
As for `CCOC(=O)c1cn(CC)c2c(ccc3c2nnn3Cc2ccccc2)c1=O`, the MIC in test [1] was 64 µg/mL (≈ 170 µM); in [2], > 128 µg/mL; in [3] it was > 128 µg/mL; in [4] it was > 64 µg/mL; in [5], > 64 µg/mL; in test [6], > 64 µg/mL. The minimum inhibitory concentration (MIC) in test [7], in test [8], in test [9], in test [10], in [11] and in test [12] was > 64 µg/mL throughout. For the same compound, the MIC in test [13] and in test [14] was > 64 µg/mL throughout.
Regarding `C=CCn1cc(C(=O)OCC)c(=O)c2ccc3c(nnn3Cc3ccccc3)c21`, the MIC was 64 µg/mL (≈ 165 µM) in test [1]; > 128 µg/mL in [2]; > 128 µg/mL in test [3]; > 64 µg/mL in [4]; > 64 µg/mL in [5]; > 64 µg/mL in test [6]. For the same compound, the MIC in test [7], in test [8], in test [9], in test [10], in [11] and in [12] was > 64 µg/mL each time. In addition, the minimum inhibitory concentration (MIC) in test [13] and in [14] was > 64 µg/mL each time.
On to `CCCCn1cc(C(=O)OCC)c(=O)c2ccc3c(nnn3Cc3ccccc3)c21`, for which the minimum inhibitory concentration (MIC) in test [1] was 64 µg/mL (≈ 158 µM); in test [2] it was 32 µg/mL (≈ 79.1 µM); in test [3], > 128 µg/mL; in [4], > 64 µg/mL; in test [5] it was > 64 µg/mL; in [6] it was > 64 µg/mL. The minimal inhibitory concentration (MIC) in test [7], in test [8], in [9], in test [10], in test [11] and in [12] was > 64 µg/mL in each case. Moreover, the minimal inhibitory concentration (MIC) in [13] and in [14] was > 64 µg/mL each time.
As to `CCOC(=O)c1cn(C(C)(C)C)c2c(ccc3c2nnn3C)c1=O`, the MIC was 32 µg/mL (≈ 97.5 µM) in test [1]; 4 µg/mL (≈ 12.2 µM) in test [2]; 16 µg/mL (≈ 48.7 µM) in test [3]; > 64 µg/mL in test [4]; > 64 µg/mL in test [5]; > 64 µg/mL in test [6]. The minimal inhibitory concentration (MIC) in [7], in [8], in test [9], in test [10], in test [11] and in test [12] was > 64 µg/mL throughout. The MIC in test [13] and in test [14] was > 64 µg/mL each time.
In the case of `C=C(C)Cn1cc(C(=O)OCC)c(=O)c2ccc3c(nnn3C)c21`, the minimum inhibitory concentration (MIC) is 64 µg/mL (≈ 196 µM) in test [1]; > 128 µg/mL in test [2]; > 128 µg/mL in [3]; > 64 µg/mL in test [4]; > 64 µg/mL in [5]; > 64 µg/mL in [6]. The MIC in [7], in test [8], in test [9], in [10], in test [11] and in test [12] was > 64 µg/mL each time. Also, the minimal inhibitory concentration (MIC) in test [13] and in test [14] was > 64 µg/mL throughout.
On to `CCOC(=O)c1cn(CC2CC2)c2c(ccc3c2nnn3C)c1=O`, for which the minimal inhibitory concentration (MIC) in test [1] was 64 µg/mL (≈ 196 µM); in [2], > 128 µg/mL; in test [3] it was > 128 µg/mL; in test [4] it was > 64 µg/mL; in [5], > 64 µg/mL; in [6], > 64 µg/mL. The minimum inhibitory concentration (MIC) in test [7], in [8], in test [9], in test [10], in test [11] and in test [12] was > 64 µg/mL throughout. Besides, the MIC in test [13] and in test [14] was > 64 µg/mL throughout.
Take `CCOC(=O)c1cn(CC2CCC2)c2c(ccc3c2nnn3C)c1=O`: the MIC is 64 µg/mL (≈ 188 µM) in test [1]; > 128 µg/mL in [2]; > 128 µg/mL in test [3]; > 64 µg/mL in test [4]; > 64 µg/mL in [5]; > 64 µg/mL in test [6]. The MIC in test [7], in test [8], in test [9], in [10], in [11] and in [12] was > 64 µg/mL in each case. Besides, the minimum inhibitory concentration (MIC) in test [13] and in test [14] was > 64 µg/mL in each case.
`CCn1cc(C(=O)O)c(=O)c2ccc3c(nnn3Cc3ccccc3)c21`: the MIC in test [1] is 64 µg/mL (≈ 184 µM); in [2], 8 µg/mL (≈ 23 µM); in test [3], 64 µg/mL (≈ 184 µM); in test [4], > 64 µg/mL; in test [5], > 64 µg/mL; in test [6], > 64 µg/mL. Besides, the minimum inhibitory concentration (MIC) in test [7], in test [8], in test [9], in test [10], in [11] and in test [12] was > 64 µg/mL throughout. Also, the minimum inhibitory concentration (MIC) in [13] and in test [14] was > 64 µg/mL each time.
`C=CCn1cc(C(=O)O)c(=O)c2ccc3c(nnn3Cc3ccccc3)c21`: the MIC was 64 µg/mL (≈ 178 µM) in test [1]; 4 µg/mL (≈ 11.1 µM) in [2]; > 128 µg/mL in test [3]; > 64 µg/mL in test [4]; > 64 µg/mL in [5]; > 64 µg/mL in test [6]. Further, the minimum inhibitory concentration (MIC) in test [7], in test [8], in test [9], in [10], in test [11] and in [12] was > 64 µg/mL throughout. In addition, the MIC in test [13] and in test [14] was > 64 µg/mL in each case.
`O=C(O)c1cn(C2CC2)c2cc(N3CCNCC3)c(F)cc2c1=O` [CIPROFLOXACIN]: the minimum inhibitory concentration (MIC) in test [1] is 0.5 µg/mL (≈ 1.51 µM); in test [2] it was 0.5 µg/mL (≈ 1.51 µM); in test [3], 0.125 µg/mL (≈ 0.377 µM).
As to `CC[C@@H](CO)NCCN[C@@H](CC)CO` [ETHAMBUTOL], the minimum inhibitory concentration (MIC) in test [1] was determined as 5 µg/mL (≈ 24.5 µM); in test [2], 4 µg/mL (≈ 19.6 µM); in test [3], 0.5 µg/mL (≈ 2.45 µM).
In the case of `CO[C@H]1/C=C/O[C@@]2(C)Oc3c(C)c(O)c4c(O)c(c(/C=N/N5CCN(C)CC5)c(O)c4c3C2=O)NC(=O)/C(C)=C\C=C\[C@H](C)[C@H](O)[C@@H](C)[C@@H](O)[C@@H](C)[C@H](OC(C)=O)[C@@H]1C` [RIFAMPIN], the MIC in [1] was < 0.5 µg/mL; in test [2], ≤ 0.06 µg/mL; in [3], 8 µg/mL (≈ 9.72 µM).
Regarding `CN[C@@H]1[C@H](O[C@H]2[C@H](O[C@H]3[C@H](O)[C@@H](O)[C@H](N=C(N)N)[C@@H](O)[C@@H]3N=C(N)N)O[C@@H](C)[C@]2(O)C=O)O[C@@H](CO)[C@H](O)[C@H]1O` [STREPTOMYCIN], the MIC in [1] and in [2] was 1 µg/mL (≈ 1.72 µM) each time.

Source of the values: ChEMBL document CHEMBL1649406, “Synthesis and anti-mycobacterial activities of triazoloquinolones” (Eur J Med Chem, 2011).
